Source: PubChem (Broad Institute)
Only some compounds are listed: those with a hit (about 1.6% of all), similar ones and a draw of the others.
SR-BI uptake up – activators of SR-BI mediated DiI-HDL uptake, primary screen, ldlA[mSR-BI] CHO cells, DiI fluorescence; 3 h; 100 = double the neutral-control signal; activation, % at 12.5 µM; actives 0.096% (n = 320,000); AID 504775, 2011;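 active means mean replicate activation of at least 60% and every replicate at or above 60%; inconclusive means mean or all-replicate condition met, but not both; inactive means mean below 60% and not all replicates reaching 60%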;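 further: 0% = median plate neutral-control signal and 100% = twice that signal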
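System: LDL receptor-deficient CHO ldlA cells overexpressing murine SR-BI | Timing: 3 h uptake period with compound, 37 °C | Medium: HEPES-buffered (25 mM, pH 7.4) F12 plus 0.5% BSA | Dosing: Single-point compound dose | Signal: Bottom-read fluorescence, 550/595 nm | Read-out: Retained DiI signal reflecting DiI-HDL uptake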
S100A4 inh HTS – inhibitors of S100A4-myosin IIA peptide binding, primary screen, biochemical, fluorescence polarization, TAMRA-MyoIIA peptide; Protein S100-A4 (Homo sapiens), P26447; inhibition, % at 10.7 µM; actives 0.14% (n = 360,000);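 active means mean inhibition of at least 70% across replicates, with every replicate also reaching that level; inconclusive means mean inhibition reaches 70% but some replicates fall short; inactive means mean inhibition below 70%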
Target sequence (P26447 whole entry, looked up): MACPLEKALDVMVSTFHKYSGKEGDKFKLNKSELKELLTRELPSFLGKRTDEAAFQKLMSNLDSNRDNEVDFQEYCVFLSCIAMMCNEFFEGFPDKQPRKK
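Test system – S100A4 monomer (human) · Compound – single-point compound testing · Schedule – 5 min incubation before reading · Probe or stimulus – TAMRA-labelled myosin IIA heavy-chain peptide probe, 5 nM · Benchmarks – neutral control DMSO, positive control TFP · Medium – Calcium-containing HEPES buffer, pH 7.2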
SR-BI HDL uptake – inhibitors of SR-BI mediated HDL lipid uptake, primary screen, ldlA[mSR-BI] cells, fluorescence, single point | ldlA[mSR-BI] CHO cells, DiI-HDL uptake fluorescence, 3 h | inhibition, % at 12.5 µM | actives 0.96% (n = 320,000);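 active means mean replicate inhibition of at least 70% and a set share of replicates each scoring 70 or more; inconclusive means meets just one of the two criteria; inactive means fails both criteria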;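 further: 0% = median of neutral control wells and 100% = median of positive control wells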
Target sequence (Q61009 whole entry, looked up): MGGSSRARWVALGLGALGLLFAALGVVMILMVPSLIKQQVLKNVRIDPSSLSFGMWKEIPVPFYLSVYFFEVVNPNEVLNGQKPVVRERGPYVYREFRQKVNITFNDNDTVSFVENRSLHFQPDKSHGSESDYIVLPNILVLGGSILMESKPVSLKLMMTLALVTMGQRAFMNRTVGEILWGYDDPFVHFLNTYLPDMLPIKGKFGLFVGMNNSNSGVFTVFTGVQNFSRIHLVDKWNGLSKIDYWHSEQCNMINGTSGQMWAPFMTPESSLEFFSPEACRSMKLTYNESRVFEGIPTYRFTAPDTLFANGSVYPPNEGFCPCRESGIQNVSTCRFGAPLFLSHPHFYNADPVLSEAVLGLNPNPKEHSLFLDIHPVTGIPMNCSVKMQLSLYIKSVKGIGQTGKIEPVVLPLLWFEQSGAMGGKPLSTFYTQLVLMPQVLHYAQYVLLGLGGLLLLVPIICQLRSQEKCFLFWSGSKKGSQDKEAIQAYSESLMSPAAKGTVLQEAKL
dFosB act-1 – activators of delta FosB homodimer, primary screen, biochemical, fluorescence polarization, TAMRA-CDK5 oligo, single point | Protein FosB (Mus musculus), P13346 | purified delta FosB; percent of positive-control signal above neutral wells | activation, % at 25 µM | actives 0.99% (n = 340,000);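 active means mean activation above about 17%, with every replicate also reaching it, limit read from the data, passing the limit was not always enough; inconclusive means only one of the two conditions met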
RAD54 inh – inhibitors of human RAD54 branch migration, primary screen, biochemical, fluorescence, single point. AID 602329, 2012. DNA repair and recombination protein RAD54-like (Homo sapiens), Q92698. RAD54 Holliday junction branch migration, FAM/BHQ fluorescence. inhibition, % at 10.4 µM. actives 0.14% (n = 360,000);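 active means mean normalized replicate activity at least 40 and at least half of replicates scoring 40 or more; inconclusive means only one of the two criteria met; inactive means mean below 40 and under half of replicates reaching 40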;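 further: 0% = median of neutral control wells and 100% = median of positive control wells; inhibitors cause a drop in the FAM fluorescence signal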
PvdQ inh – P. aeruginosa PvdQ acylase inhibitors, primary screen, biochemical, fluorescence, plate reader and imaging, single point | PvdQ acylase [Pseudomonas aeruginosa LESB58] | purified PvdQ acylase | inhibition, % at 10 µM | actives 0.063% (n = 340,000) | AID 488965, 2010; in the data active means inhibition above about 30%, passing the limit was not always enough; inconclusive means no clear call, values can overlap the other calls;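 further: 0% = vehicle neutral wells and 100% = reference inhibitor wells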
dFosB act-2 – activators of mouse delta FosB DNA binding, confirmation, biochemical, fluorescence polarization, TAMRA-CDK5 oligo, cherry-picked samples; shares compounds with dFosB act-1; purified delta FosB; normalised: neutral wells 0, positive control 100; activation, % at 24.9 µM; 2,400 tested, under 10 active; AID 588690, 2011;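 active means highest replicate activation at or above 34% and every replicate reaching that threshold; inconclusive means meets only one of the two criteria; inactive means meets neither criterion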;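 further: higher polarization means more probe DNA bound by delta FosB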
* hit, by the source's call.

Screening CCCNC(=O)C1CC(=O)N(c2ccc(OCC)cc2)C1 (stereo unspecified) returned SR-BI uptake up 3.0, S100A4 inh HTS 0.7, SR-BI HDL uptake -3.0, dFosB act-1 1.2, RAD54 inh -0.6 and PvdQ inh 0.4.
COc1ccc(-c2nnn(CC(=O)NCc3ccc4c(c3)OCO4)n2)cc1OC was read as SR-BI uptake up 12.9, S100A4 inh HTS 4.3, SR-BI HDL uptake -12.9, dFosB act-1 29.0*, PvdQ inh -13.3 and dFosB act-2 5.2.
O=C(COc1ccccc1)Nc1nc2cc3c(cc2s1)OCO3 was read as SR-BI uptake up 24.1, S100A4 inh HTS 0.9, SR-BI HDL uptake -24.1, dFosB act-1 27.7*, RAD54 inh -5.8, PvdQ inh -5.5 and dFosB act-2 0.8.
Screening Cc1cc(NC(=O)CSc2nc(CCC3CCCC3)nc3ccccc23)no1 returned dFosB act-1 47.4*, RAD54 inh -20.6, PvdQ inh -10.5 and dFosB act-2 -4.5.
`Cc1ccc(OCC(=O)Nc2ccc(-c3nc4ncccc4o3)cc2)c(C)c1` gave SR-BI uptake up -9.9, SR-BI HDL uptake 9.9, dFosB act-1 73.1*, RAD54 inh -1.7, PvdQ inh -9.9 and dFosB act-2 -0.2.
`O=C(COC(=O)c1cc(Br)ccc1O)NNC(=O)c1ccc(Cl)cc1` gave SR-BI uptake up 3.8, S100A4 inh HTS -0.9, SR-BI HDL uptake -3.8, dFosB act-1 25.9*, RAD54 inh 3.0, PvdQ inh -14.8 and dFosB act-2 3.4.
Screening O=C(N/N=C/c1ccc(OC(=O)c2cccs2)cc1)c1ccc(F)cc1 returned SR-BI uptake up 14.3, SR-BI HDL uptake -14.3, dFosB act-1 33.2*, RAD54 inh -0.2, PvdQ inh -5.5 and dFosB act-2 -0.7.
CCCCCc1cc(=O)oc2c(C(CCN3CCCC(C)C3)c3cc(OC)c(OC)c(OC)c3)c(OC)cc(OC)c12 (stereo unspecified) was read as SR-BI uptake up 24.1, SR-BI HDL uptake -24.1, dFosB act-1 19.5*, RAD54 inh 2.3, PvdQ inh -10.1 and dFosB act-2 -2.0.
Screening O=C(C[C@@H]1CC[C@@H]2[C@H](COC[C@@H](O)CN2Cc2ccccc2)O1)N[C@H]1CCN(Cc2ccccc2)C1 returned S100A4 inh HTS -3.7 and RAD54 inh 5.1.
Cc1noc(C)c1S(=O)(=O)N(C)C[C@@H]1OCCCC[C@@H](C)Oc2ccc(NC(=O)Nc3ccc(C(F)(F)F)cc3)cc2C(=O)N([C@H](C)CO)C[C@H]1C was read as S100A4 inh HTS -7.8 and RAD54 inh -9.5.
`C[C@@H]1CN([C@H](C)CO)S(=O)(=O)c2ccc(-c3ccccc3)cc2O[C@@H]1CN(C)C(=O)c1ccc2c(c1)OCO2` gave S100A4 inh HTS 0.8 and RAD54 inh 2.2.
`COc1ccc2sc(/C=C/c3ccccc3O)[n+](C)c2c1` gave SR-BI uptake up -7.8, S100A4 inh HTS -10.5, SR-BI HDL uptake 7.8, dFosB act-1 65.1*, PvdQ inh -7.5 and dFosB act-2 8.2.
CC(C)C(=O)Nc1ccc2c(c1)C(=O)NC2=O was read as SR-BI uptake up 5.0, S100A4 inh HTS -5.1, SR-BI HDL uptake -5.0, dFosB act-1 -0.9 and PvdQ inh -3.8.
For COCCNc1c2c(nc3ccccc13)CCC2 the results were SR-BI uptake up 16.8, S100A4 inh HTS -8.0, SR-BI HDL uptake -16.8, dFosB act-1 -9.4, RAD54 inh 5.7 and PvdQ inh -8.0.
Screening C#CCOCCOCCOCCNc1nc(N2CCN(C(=O)[C@H](Cc3ccc(O)cc3)n3cc([C@@H](N)C(C)CC)nn3)CC2)nc(N2CCN(C(=O)[C@H](Cc3cc4ccccc4[nH]3)n3cc([C@@H](N)CC(C)C)nn3)CC2)n1 (stereo partly specified) returned S100A4 inh HTS -2.1.
O=C(Nc1nnc(COc2ccc(F)cc2)s1)Nc1ccccc1F was read as S100A4 inh HTS -0.8 and RAD54 inh -17.3.
For Cc1cccc(NC(=O)c2cc(-c3cccnc3)nc3c(C)cccc23)n1 the results were SR-BI uptake up -69.9, S100A4 inh HTS -0.9, SR-BI HDL uptake 69.9, dFosB act-1 54.5*, RAD54 inh 0.8, PvdQ inh -5.1 and dFosB act-2 0.1.
For CC(C)C#Cc1cnc2c(c1)C(=O)N([C@@H](C)CO)C[C@@H](C)[C@H](CN(C)C(=O)c1ccccn1)O2 the results were S100A4 inh HTS 5.8 and RAD54 inh -7.0.
Cc1noc(C)c1NC(=O)N[C@H]1CC[C@@H](CCNC(=O)C2CCOCC2)O[C@H]1CO was read as S100A4 inh HTS 7.1 and RAD54 inh -1.7.
`CC(C)NC(=O)c1c(O)c2ccccc2[nH]c1=O` gave SR-BI uptake up 0.1, SR-BI HDL uptake -0.1, dFosB act-1 -0.6, RAD54 inh -2.3 and PvdQ inh -14.1.
COc1ccc(C(=O)Nc2cc(OC)c(NC(=O)c3ccco3)cc2OC)cc1 was read as SR-BI uptake up -68.5, SR-BI HDL uptake 68.5, dFosB act-1 -18.1 and PvdQ inh -5.3.
`C[C@H]1CCCCO[C@H](CN(C)C(=O)c2ccccc2)[C@@H](C)CN([C@@H](C)CO)C(=O)c2cc(NC(=O)Cc3ccccc3)ccc2O1` gave S100A4 inh HTS 3.6 and RAD54 inh -2.7.
